Screening results from PubChem.
TAAR1 agonist = human TAAR1 agonists, primary screen, Fluo-8 calcium fluorescence, CHO RD-HGA16 cells | vehicle wells 0%, saturating PEA agonist 100% | activation, % at 3 µM | 360,000 compounds, 0.99% hits;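 active = activation above the mean activation of all test compounds in the run plus 3 SD, cut at about 38% in these data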
Target sequence (Q96RJ0 whole entry, looked up): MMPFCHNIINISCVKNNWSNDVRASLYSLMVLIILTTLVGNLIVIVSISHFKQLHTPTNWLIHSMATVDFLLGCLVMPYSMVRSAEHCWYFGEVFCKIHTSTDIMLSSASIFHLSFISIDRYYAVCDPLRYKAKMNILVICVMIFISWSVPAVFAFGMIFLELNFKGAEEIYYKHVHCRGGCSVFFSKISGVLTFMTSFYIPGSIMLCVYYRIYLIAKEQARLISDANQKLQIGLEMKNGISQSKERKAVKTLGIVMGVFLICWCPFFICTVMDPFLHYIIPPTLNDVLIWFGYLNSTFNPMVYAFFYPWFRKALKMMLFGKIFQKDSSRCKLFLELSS
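Test system: RD-HGA16 (CHO) cells co-expressing Gα16 and hTAAR1 | Doses: Single dose, 3 µM | Schedule: 17-24 h seeding, 75 min 37 °C dye, 30 min RT | Evaluation: % activation from peak over basal fluorescence ratio, DMSO-to-PEA scaled | Technique: Kinetic Fluo-8 calcium fluorescence | Benchmarks: Low control DMSO, high control PEA (EC100)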
GPR7 antag = GPR7 receptor antagonists, primary screen, cell-based, fluorescence, single concentration; GPR7-expressing cells, fluorescence antagonist assay; inhibition, % at 4.4 µM; 290,000 compounds, 1.1% hits; AID 1861, 2009; in the data active = inhibition above about 16%, passing the limit was not always enough;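 also: cells stimulated with the agonist NPW; 0% = agonist with vehicle and 100% = vehicle without agonist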
Target sequence (P48145 whole entry, looked up): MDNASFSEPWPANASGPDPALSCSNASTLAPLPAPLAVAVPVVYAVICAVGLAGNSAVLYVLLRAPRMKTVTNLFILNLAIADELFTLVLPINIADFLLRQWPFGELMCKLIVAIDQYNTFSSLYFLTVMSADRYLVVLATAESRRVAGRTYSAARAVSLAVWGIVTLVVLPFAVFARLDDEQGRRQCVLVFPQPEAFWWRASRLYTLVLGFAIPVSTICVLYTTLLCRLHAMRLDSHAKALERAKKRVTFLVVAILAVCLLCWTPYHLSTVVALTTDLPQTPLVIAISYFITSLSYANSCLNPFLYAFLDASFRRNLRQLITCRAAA
DAGLB inh = DAGLB lipase inhibitors, primary screen, biochemical, fluorescence, HTS | HEK293T DAGLB membrane lysate, EnzChek fluorogenic substrate | inhibition, % at 5.17 µM | Diacylglycerol lipase-beta (Homo sapiens), Q8NCG7 | 340,000 compounds, 0.059% hits; in the data active = inhibition above about 34%;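 also: 0% = enzyme with vehicle and 100% = wells lacking enzyme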
TAAR1 antag = human TAAR1 antagonists, primary screen, Fluo-8 calcium fluorescence, CHO RD-HGA16 cells; Trace amine-associated receptor 1 (Homo sapiens), Q96RJ0; antagonist; inhibition, % at 3 µM; 360,000 compounds, 1.5% hits; AID 624466, 2012;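 active = inhibition above a per-plate cutoff, the mean inhibition of test compounds on that plate plus 3 SD, cut at about 49% in these data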;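 also: 0% = DMSO plus EC80 beta-PEA response and 100% = DMSO alone without agonist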
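Assay system: CHO-derived RD-HGA16 cells stably expressing human TAAR1 plus Gα16. Timing: 140 s kinetic read after compound, 140 s after agonist. Technique: kinetic Fluo-8 calcium fluorescence measurement. Measure: % inhibition of agonist calcium response.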
MPTP block = mitochondrial permeability transition pore inhibitors, primary screen, biochemical, isolated mouse mitochondria, absorbance; AID 602449, 2012; Ca2+ swelling absorbance, 30 min; 360,000 compounds, 1.4% hits; inhibition, % at 10 µM;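 active = inhibition of 50% or more, scaled per plate between neutral and stimulator controls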;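 also: 0% = DMSO wells given calcium and 100% = 1 mM EGTA wells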
TAAR1 nonsel count = nonselective antagonists in TAAR1 counter-screen cells, counter-screen for hTAAR1 antagonist project, cell-based, fluorescence, calcium. 2,400 compounds, 77% hits. shares compounds with TAAR1 antag. AID 651780, 2012. inhibition, % at 3 µM. counterscreen cell line, antagonist mode; in the data active = inhibition above about 22%;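 also: CHO-Ga16 host cells stimulated with ATP at an EC80 level; 0% = agonist EC80 plus vehicle and 100% = vehicle without agonist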
TAAR1 antag conf = human TAAR1 antagonists, retest of hits, confirmation, cell-based, fluorescence. inhibition, % at 3 µM. TAAR1-expressing cells, fluorescence antagonist read-out. 2,400 compounds, 40% hits. shares compounds with TAAR1 antag. AID 651785, 2012; in the data active = inhibition above about 49%;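 also: CHO-Ga16 host cells challenged with agonist PEA near its EC80; 0% = agonist at EC80 plus vehicle and 100% = vehicle with no agonist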
Ga16 ag counter-1 = calcium activation in Ga16-expressing cells, counter-screen for TAAR1 antagonist project, cell-based, fluorescence. 2,400 compounds, 18% hits. shares compounds with TAAR1 antag. AID 651953, 2012. agonist counterscreen. activation, % at 3 µM; in the data active = activation above about 12%;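 also: 0% = vehicle wells and 100% = saturating stimulus response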
TAAR1 ag counter = TAAR1 activation by candidate antagonists – cell-based, fluorescence, counter-screen for TAAR1 antagonist project. AID 651955, 2012. activation, % at 3 µM. shares compounds with TAAR1 antag. hTAAR1 cell line, agonist mode. 2,400 compounds, 2% hits; in the data active = activation above about 37%;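 also: CHO cells stably expressing TAAR1 with calcium dye readout; 0% = DMSO vehicle and 100% = full agonist response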
TAAR1 ag confirm = human TAAR1 agonists, retest of hits, confirmation, Fluo-8 calcium fluorescence, CHO RD-HGA16 cells | shares compounds with TAAR1 agonist | scaled: DMSO 0%, maximal phenethylamine 100% | activation, % at 3 µM | 2,400 compounds, 82% hits | AID 651783, 2012;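 active = activation above a cutoff set at the run's mean compound activation plus 3 SD, cut at about 39% in these data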
Ga16 ag counter-2 = nonselective calcium mobilization agonists, CHO-Ga16 cells, counter-screen for hTAAR1 agonist project, cell-based, fluorescence, CHO-Ga16 parental line | activation, % at 3 µM | 2,400 compounds, 50% hits | shares compounds with TAAR1 agonist | AID 651787, 2012 | Fluo-8 calcium fluorescence; normalized to maximal ATP response, DMSO zero;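 active = activation above the run cutoff, the mean activation over all tested wells plus 3 SD, cut at about 12% in these data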;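 also: 0% = DMSO wells and 100% = maximal ATP response on the peak over basal ratio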
TAAR1 desensitize = TAAR1 desensitization by agonist hits, confirmation, counter-screen for TAAR1 agonist project, cell-based, fluorescence, tachyphylaxis | shares compounds with TAAR1 agonist | AID 651951, 2012 | inhibition, % at 3 µM | 2,400 compounds, 46% hits | CHO RD-HGA16 hTAAR1, Fluo-8 calcium, beta-PEA response inhibition;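 active = inhibition above the run cutoff, the mean inhibition of all test compounds plus 3 SD, cut at about 49% in these data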;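 also: beta-PEA stimulus applied at its EC80; loss of beta-PEA calcium signal after compound pretreatment read as receptor desensitization; 0% = DMSO with beta-PEA at EC80 and 100% = DMSO alone without agonist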
Ga16 nonsel ant = inhibition of ATP-evoked calcium response in CHO-Ga16 cells, counter-screen for TAAR1 agonist project, cell-based, fluorescence | shares compounds with TAAR1 agonist | CHO-Ga16 ATP-induced calcium, Fluo-8 fluorescence | AID 651952, 2012 | 2,400 compounds, 39% hits | inhibition, % at 3 µM;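 active = inhibition above the plate's mean compound inhibition plus 3 SD, computed per plate, cut at about 22% in these data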;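 also: 0% = EC80 ATP with DMSO and 100% = DMSO wells without ATP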
* marks the source's active call; other numbers are inactive results; . = no result given. Compounds with a hit are over-represented: about 4% of the library has one in this group of screens.

SMILES	TAAR1 agonist	GPR7 antag	DAGLB inh	TAAR1 antag	MPTP block	TAAR1 ag confirm	Ga16 ag counter-2	TAAR1 desensitize	Ga16 nonsel ant	others
COc1ccc(-n2nnnc2C(CCc2ccccc2)N2CCC(n3c(=O)[nH]c4ccccc43)CC2)cc1 (stereo not drawn)	6.8	.	.	57.3*	-0.6	.	.	.	.	TAAR1 nonsel count=8.6;TAAR1 antag conf=38.6;Ga16 ag counter-1=4.7;TAAR1 ag counter=4.3
Cc1cc(N2CCNC[C@@H]2C)ccc1N1CC[C@@H](O)C1	2.7	.	.	-27.7	.	.	.	.	.
CN1Cc2c(c(C#N)c(N)n(C)c2=S)CC1(C)C	.	-5.4	-3.6	.	1.0	.	.	.	.
CC1CCCCC1NC(=O)CNC(=S)N1CC2CC(C1)c1cccc(=O)n1C2 (stereo not drawn)	2.3	-4.0	0.6	-1.6	1.0	.	.	.	.
CNCC(C)c1ccccc1 (stereo not drawn)	83.6*	0.9	-2.4	59.4*	-3.7	94.3*	0.9	83.0*	1.9
CCCCCCCSc1cc(OC)c(CCNC)cc1OC	66.8*	21.7	3.6	35.3	11.3	51.7*	21.0*	44.3	24.1*
N#Cc1c(N2CCNCC2)nc(-c2ccco2)c2c1CCCC2	79.7*	2.5	-4.0	48.2	-1.2	96.1*	16.5*	90.5*	15.1
S=C(NCCc1ccccc1)N1Cc2ccc(Br)cc2-n2nncc2C1	60.5*	.	.	34.4	2.4	38.2*	2.8	21.7	19.0
C[C@]12CC[C@@H](O)CC1=CCC1C2CC[C@@]2(C)C1CC[C@@H]2O (stereo partly drawn)	2.5	.	-2.1	3.8	-0.1	.	.	.	.
CCOC(=O)[C@]12Cc3cc(C)ccc3[C@H]1N(Cc1ccccc1)C(=O)c1cc(F)c(F)cc12	5.9	.	.	-41.5	-2.4	.	.	.	.
CCc1ccc(NC(=O)CCNC(=O)N2C[C@H]3C[C@@H](C2)c2cccc(=O)n2C3)cc1	3.6	-12.3	-1.9	-6.1	-1.5	.	.	.	.
CS(=O)(=O)N1Cc2cc(Br)ccc2-n2nncc2C1	1.5	.	.	-43.7	.	.	.	.	.
CC(Cc1ccccc1)N(C)CC1C(=O)C2CCC1C2 (stereo not drawn)	56.4*	.	-0.2	13.1	-3.4	50.9*	-0.1	4.4	7.9
CCC(c1nnnn1Cc1ccccc1)N1CCC(n2c(=O)[nH]c3ccccc32)CC1 (stereo not drawn)	23.9	.	.	72.2*	0.2	.	.	.	.	TAAR1 nonsel count=35.4*;TAAR1 antag conf=55.8*;Ga16 ag counter-1=10.5;TAAR1 ag counter=13.6
CCc1cc(OC)c(CCN)cc1OC	23.2	.	.	8.8	.	.	.	.	.
COC(=O)[C@@]1(C#N)[C@@H]2C=CC(C(C)=O)=CN2[C@@H](C(N)=O)[C@@H]1c1ccc(F)cc1	6.9	-8.0	0.0	-23.5	0.1	.	.	.	.
O=C1NC(=O)N(c2cccc(Cl)c2)C(=O)/C1=C\c1ccc(Sc2nc3ccccc3[nH]2)o1	117.6*	-4.3	26.2	75.0*	39.8	25.7	32.3*	29.2	38.5*
CCCCn1nnnc1C(CCc1ccccc1)N1CCC(n2c(=O)[nH]c3ccccc32)CC1 (stereo not drawn)	10.7	.	.	67.4*	-1.2	.	.	.	.	TAAR1 nonsel count=18.9;TAAR1 antag conf=44.9;Ga16 ag counter-1=7.0;TAAR1 ag counter=27.1
Cc1ccc2[nH]c(C)c(CCNCc3ccco3)c2c1	4.4	3.9	0.9	-11.3	0.8	.	.	.	.
C[C@H]1CCCC(=O)CCC/C=C/c2cc(O)cc(O)c2C(=O)O1	11.9	-10.8	-4.7	-21.8	3.9	.	.	.	.
CC(C)Oc1ccc(CCN)cc1Cl	51.7*	6.9	-1.5	-27.7	0.3	67.5*	10.9	11.2	2.1
O=c1[nH]c2ccccc2n1C1CCN(C(c2ccnc3ccccc23)c2nnnn2-c2ccc3c(c2)OCCO3)CC1 (stereo not drawn)	18.4	.	.	66.2*	-1.9	.	.	.	.	TAAR1 nonsel count=10.8;TAAR1 antag conf=48.0;Ga16 ag counter-1=12.9*;TAAR1 ag counter=47.9*
COc1ccccc1CCNCc1cccc(C(F)(F)F)c1	8.8	20.7	-0.9	21.9	-0.9	.	.	.	.
O=C(NCCN1CCC2(CC1)C(=O)NCN2c1ccccc1)c1ccc(Cl)c(Cl)c1	113.2*	.	.	106.1*	.	124.3*	94.8*	106.8*	102.8*
COc1ccc(CCN)cc1O	46.9*	.	0.2	7.6	-1.9	61.7*	-0.2	22.1	9.2
CC(=NCCc1ccccc1)c1c(O)[nH]c(=O)[nH]c1=O	26.2	-0.8	-2.3	-23.2	2.5	.	.	.	.
COc1ccc(-n2nnnc2C(c2ccccc2OC(F)(F)F)N2CCC(n3c(=O)[nH]c4ccccc43)CC2)cc1 (stereo not drawn)	0.3	.	.	31.2	0.6	.	.	.	.
Cc1cc(C)cc(N2C(=O)NC(=O)/C(=C\c3cccn3-c3ccc(Cl)cc3)C2=O)c1	50.5*	2.1	23.0	32.4	3.6	37.3	12.5*	36.0	20.2
CC1CN=C(NC(C)c2ccccc2)S1 (stereo not drawn)	5.4	-10.8	-1.5	-5.8	-0.8	.	.	.	.
